Series [1] concerns the target T1, IKZF2 (Homo sapiens, UniProt Q96SW2+Q9UKS7). Nature of the series: IKZF2 HiBiT degradation assay in HEK293 cells. In kind it is cell-based. Conditions: for Dmax: HEK293, read-out: IKZF2 degradation Dmax. For orientation: The HiBiT peptide binds its large partner to form an active luciferase.
The next series deals with SALL4 (Homo sapiens, UniProt Q9UJQ4). Nature of the series: SALL4 HiBiT degradation assay in HEK293 cells. It counts as cell-based. The gist of the method:
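Each HiBiT-tagged target construct was integrated into the FRT site by the FLP-IN system, and integration was checked by lytic HiBiT detection. Cells got test compound at 0.017 nM to 10 µM, with DMSO as vehicle control, for 6 h. HiBiT signal was then read by lytic luminescence detection. DC50 and Dmax came from a four-parameter dose-response fit.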

Series [2] deals with T1, IKZF2. Nature of the series: IKZF2 FACS assay in primary human Tregs. The note with it: read-out: IKZF2 degradation Dmax in human Treg cells. In kind it is cell-based. In short, it runs like this: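 Thawed human PBMCs were resuspended in RPMI with 10% FBS and 1% P/S. They were treated with test compound at 0.05 nM to 1 μM, with DMSO as vehicle control, for 3 or 6 h. IKZF2 in Treg cells was then assessed by FACS under a defined gating strategy.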

The next series addresses hERG channel (Homo sapiens, UniProt Q12809). Nature of the series: hERG channel inhibition, manual patch-clamp. It counts as cell-based.
The test system of a further series is IL-2. Nature of the series: IL-2 production in Jurkat cells. It counts as cell-based, human. Conditions: Jurkat stimulated with anti-CD3/CD28, bead-to-cell ratio 1:4.
A short description of a further series: PK study in mice. Conditions: male, ICR, mouse, plasma, po, 3 mg/kg. In kind it is in vivo.
A further series can be described thus: PK study in rats. Conditions: male, Sprague Dawley, rat, plasma, po, 3 mg/kg. In kind it is in vivo.

From paper PMC12046021 (Nature Communications, 2025) come the findings set out here.

By Dmax is commonly meant the greatest extent of degradation seen. Broadly, the DC50 is the concentration giving 50% degradation. Usually AUC stands for concentration integrated over time.

The structures appear in SMILES notation. Some results are limits rather than exact numbers.

T1 sequence (Q9UKS7 whole entry): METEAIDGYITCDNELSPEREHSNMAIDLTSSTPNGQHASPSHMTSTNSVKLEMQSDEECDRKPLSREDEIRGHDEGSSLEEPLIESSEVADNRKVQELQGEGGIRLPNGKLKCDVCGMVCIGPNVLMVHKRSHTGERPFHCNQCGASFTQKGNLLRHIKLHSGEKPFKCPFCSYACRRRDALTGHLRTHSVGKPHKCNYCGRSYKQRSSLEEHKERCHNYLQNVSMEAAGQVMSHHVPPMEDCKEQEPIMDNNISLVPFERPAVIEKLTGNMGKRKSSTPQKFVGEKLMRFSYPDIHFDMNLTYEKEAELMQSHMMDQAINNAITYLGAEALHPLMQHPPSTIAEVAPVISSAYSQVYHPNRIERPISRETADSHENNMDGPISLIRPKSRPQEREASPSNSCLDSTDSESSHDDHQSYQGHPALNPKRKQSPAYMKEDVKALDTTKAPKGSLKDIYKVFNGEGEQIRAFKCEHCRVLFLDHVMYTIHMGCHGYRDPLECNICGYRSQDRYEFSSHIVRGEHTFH
T1 sequence (Q96SW2 whole entry): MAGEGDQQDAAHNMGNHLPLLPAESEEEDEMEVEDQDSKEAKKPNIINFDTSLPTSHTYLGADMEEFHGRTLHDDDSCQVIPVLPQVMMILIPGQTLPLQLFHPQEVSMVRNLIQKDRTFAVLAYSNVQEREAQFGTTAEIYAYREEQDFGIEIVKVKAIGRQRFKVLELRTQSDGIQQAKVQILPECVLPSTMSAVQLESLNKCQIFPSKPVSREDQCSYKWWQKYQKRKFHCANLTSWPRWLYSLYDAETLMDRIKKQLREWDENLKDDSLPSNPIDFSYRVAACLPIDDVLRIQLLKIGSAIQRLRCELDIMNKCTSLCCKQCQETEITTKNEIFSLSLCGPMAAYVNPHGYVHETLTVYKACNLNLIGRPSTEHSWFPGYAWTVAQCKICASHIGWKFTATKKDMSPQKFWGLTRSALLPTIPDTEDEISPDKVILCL
T1 sequence (Q16531 whole entry partner): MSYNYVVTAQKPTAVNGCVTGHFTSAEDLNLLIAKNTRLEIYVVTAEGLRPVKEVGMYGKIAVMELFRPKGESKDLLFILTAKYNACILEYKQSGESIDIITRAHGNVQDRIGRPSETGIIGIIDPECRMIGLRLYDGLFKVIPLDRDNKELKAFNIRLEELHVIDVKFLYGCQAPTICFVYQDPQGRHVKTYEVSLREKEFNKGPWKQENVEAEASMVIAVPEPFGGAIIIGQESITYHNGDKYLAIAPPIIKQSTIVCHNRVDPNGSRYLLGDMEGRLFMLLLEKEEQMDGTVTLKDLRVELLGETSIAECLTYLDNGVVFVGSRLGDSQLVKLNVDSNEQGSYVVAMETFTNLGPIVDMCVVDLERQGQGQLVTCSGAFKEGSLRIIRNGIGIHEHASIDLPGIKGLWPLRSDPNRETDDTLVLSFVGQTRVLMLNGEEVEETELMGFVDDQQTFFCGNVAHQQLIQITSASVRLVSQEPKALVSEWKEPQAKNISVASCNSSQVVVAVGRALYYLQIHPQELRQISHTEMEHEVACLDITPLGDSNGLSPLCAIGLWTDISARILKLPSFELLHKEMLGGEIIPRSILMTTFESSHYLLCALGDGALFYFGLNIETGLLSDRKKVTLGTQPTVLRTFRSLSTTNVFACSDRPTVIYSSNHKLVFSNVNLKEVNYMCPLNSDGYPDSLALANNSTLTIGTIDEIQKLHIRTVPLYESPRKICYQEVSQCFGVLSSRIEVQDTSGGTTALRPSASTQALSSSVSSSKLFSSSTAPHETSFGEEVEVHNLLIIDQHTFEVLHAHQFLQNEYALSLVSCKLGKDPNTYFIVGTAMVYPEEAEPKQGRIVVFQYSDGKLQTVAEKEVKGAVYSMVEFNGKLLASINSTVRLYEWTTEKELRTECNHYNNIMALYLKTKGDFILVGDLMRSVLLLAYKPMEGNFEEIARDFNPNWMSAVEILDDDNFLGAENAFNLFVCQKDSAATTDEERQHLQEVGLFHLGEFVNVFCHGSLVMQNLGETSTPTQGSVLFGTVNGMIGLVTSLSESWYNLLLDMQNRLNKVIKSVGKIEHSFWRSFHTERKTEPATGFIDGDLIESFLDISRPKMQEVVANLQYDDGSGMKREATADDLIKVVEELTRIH
Sequence of SALL4 (Q96SW2 whole entry partner): as the sequence (Q96SW2 whole entry) above
Sequence of SALL4 (Q16531 whole entry partner): as the sequence (Q16531 whole entry partner) above
Sequence of SALL4 (Q9UJQ4 whole entry): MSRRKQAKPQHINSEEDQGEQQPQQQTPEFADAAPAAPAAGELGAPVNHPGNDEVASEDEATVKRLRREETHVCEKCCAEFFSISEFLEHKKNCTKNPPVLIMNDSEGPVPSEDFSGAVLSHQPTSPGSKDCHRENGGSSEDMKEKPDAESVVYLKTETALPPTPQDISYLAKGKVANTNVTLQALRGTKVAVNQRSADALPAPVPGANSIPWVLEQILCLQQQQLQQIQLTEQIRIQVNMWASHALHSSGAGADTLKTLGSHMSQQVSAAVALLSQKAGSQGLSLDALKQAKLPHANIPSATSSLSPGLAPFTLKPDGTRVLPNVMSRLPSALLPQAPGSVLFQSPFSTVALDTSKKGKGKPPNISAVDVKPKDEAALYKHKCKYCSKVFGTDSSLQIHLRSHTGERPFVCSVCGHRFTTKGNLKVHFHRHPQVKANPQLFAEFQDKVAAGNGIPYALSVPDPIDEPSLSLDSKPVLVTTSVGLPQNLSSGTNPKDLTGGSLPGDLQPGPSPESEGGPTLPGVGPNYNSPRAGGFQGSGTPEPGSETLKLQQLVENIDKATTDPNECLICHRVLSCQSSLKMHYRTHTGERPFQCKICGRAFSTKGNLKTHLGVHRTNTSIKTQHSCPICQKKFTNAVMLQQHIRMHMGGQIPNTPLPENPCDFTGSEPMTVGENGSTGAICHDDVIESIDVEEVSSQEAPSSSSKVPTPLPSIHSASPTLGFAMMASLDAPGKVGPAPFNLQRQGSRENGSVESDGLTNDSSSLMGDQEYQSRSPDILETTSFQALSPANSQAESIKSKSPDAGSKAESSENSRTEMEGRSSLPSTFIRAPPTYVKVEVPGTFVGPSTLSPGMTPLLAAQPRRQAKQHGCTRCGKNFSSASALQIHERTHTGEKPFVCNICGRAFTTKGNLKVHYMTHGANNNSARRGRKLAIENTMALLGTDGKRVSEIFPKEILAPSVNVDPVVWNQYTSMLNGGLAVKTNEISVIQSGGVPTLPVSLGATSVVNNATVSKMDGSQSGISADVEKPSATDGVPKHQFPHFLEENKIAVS
Sequence of hERG channel (Q12809 whole entry): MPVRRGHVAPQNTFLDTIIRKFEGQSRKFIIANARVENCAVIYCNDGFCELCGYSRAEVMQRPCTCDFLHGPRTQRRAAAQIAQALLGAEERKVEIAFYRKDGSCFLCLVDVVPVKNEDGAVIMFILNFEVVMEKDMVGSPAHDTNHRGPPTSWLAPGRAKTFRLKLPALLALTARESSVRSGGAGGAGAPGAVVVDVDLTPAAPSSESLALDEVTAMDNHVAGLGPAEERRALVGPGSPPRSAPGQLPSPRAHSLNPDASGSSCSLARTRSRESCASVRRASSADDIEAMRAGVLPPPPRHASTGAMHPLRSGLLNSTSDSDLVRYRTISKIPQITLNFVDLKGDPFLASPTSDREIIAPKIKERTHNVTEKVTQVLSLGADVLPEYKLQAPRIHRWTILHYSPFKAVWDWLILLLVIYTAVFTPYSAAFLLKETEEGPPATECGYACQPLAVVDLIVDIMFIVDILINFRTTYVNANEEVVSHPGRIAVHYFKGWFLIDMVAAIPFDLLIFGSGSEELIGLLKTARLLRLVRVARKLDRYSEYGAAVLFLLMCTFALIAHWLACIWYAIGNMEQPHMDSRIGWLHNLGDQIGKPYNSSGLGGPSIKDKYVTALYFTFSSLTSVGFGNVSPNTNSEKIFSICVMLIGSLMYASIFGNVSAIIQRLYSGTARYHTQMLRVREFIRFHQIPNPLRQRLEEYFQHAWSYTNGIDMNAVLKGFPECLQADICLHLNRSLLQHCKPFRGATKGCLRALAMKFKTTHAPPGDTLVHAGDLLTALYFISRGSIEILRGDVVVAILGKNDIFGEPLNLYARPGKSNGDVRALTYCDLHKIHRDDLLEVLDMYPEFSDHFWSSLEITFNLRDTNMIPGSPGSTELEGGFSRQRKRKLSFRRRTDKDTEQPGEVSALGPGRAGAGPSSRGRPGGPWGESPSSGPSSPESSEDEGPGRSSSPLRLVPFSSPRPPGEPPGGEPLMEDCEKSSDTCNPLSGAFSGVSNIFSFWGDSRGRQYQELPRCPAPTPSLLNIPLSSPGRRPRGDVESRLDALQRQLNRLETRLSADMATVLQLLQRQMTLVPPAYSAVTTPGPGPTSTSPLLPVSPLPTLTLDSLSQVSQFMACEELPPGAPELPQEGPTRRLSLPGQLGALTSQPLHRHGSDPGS

For `O=C1CCC(N2Cc3c(ccc4c3OCC43CCCN(Cc4ccccc4)CC3)C2=O)C(=O)N1` (stereo not drawn) [Compound 9], the Dmax on IKZF2 [1] turned out to be 17%.

With `O=C1CCC(N2Cc3cc(C4CCN(Cc5ccccc5)CC4)ccc3C2=O)C(=O)N1` (stereo not drawn) [DKY709], the Dmax on SALL4 (HEK293, read-out: SALL4 degradation Dmax) is 55%; on IKZF2 [1] it was 73%; on IKZF2 [2], 73%. The DC50 at SALL4 (read-out: SALL4 degradation DC50, HiBiT, HEK293, 6 h) was found to be 4.9 nM; at IKZF2 [1] (read-out: IKZF2 degradation DC50, HiBiT, HEK293, 6 h) it was 1.5 nM. Further, the “time to reach maximal IKZF2 degradation (Dmax plateau)” value on IKZF2 [1] (IKZF2 HiBiT, HEK293) is above 6 h. In addition, the “hERG inhibition IC30” value on hERG channel was 3000 nM. Also, the “IL-2 concentration in the supernatant (in words)” value in the series on IL-2 was “increase in IL-2 concentration in the supernatant”.

As to `O=C1CCC(N2Cc3c(ccc4c3OCC43CCN(CC4CCCCC4)CC3)C2=O)C(=O)N1` (stereo not drawn) [Compound 13], the Dmax at IKZF2 [1] was 69%.

Take `O=C1CCC(N2Cc3c(ccc4c3OCC43CCC(Oc4ccccc4)CC3)C2=O)C(=O)N1` (stereo not drawn) [Compound 7]: at IKZF2 [1], the Dmax came to 38%.

`O=C1CCC(N2Cc3c(ccc4c3OCC43CCN(Cc4ccccc4)CC3(F)F)C2=O)C(=O)N1` (stereo not drawn) [Compound 12]: the Dmax at IKZF2 [1] worked out at 68%.

In the case of `O=C1CCC(N2Cc3c(ccc4c3OCC43CCN(Cc4ccccn4)CC3)C2=O)C(=O)N1` (stereo not drawn) [Compound 14], the Dmax at IKZF2 [1] turned out to be 64%.

For the compound `O=C1CCC(N2Cc3c(ccc4c3OCC43CCN(Cc4ccccc4)C3)C2=O)C(=O)N1` (stereo not drawn) [Compound 8], on IKZF2 [1], the Dmax amounted to 33%.

Consider `O=C1CCC(N2Cc3c(ccc4c3OCC43CCN(Cc4ccsc4)CC3)C2=O)C(=O)N1` (stereo not drawn) [Compound 15], for which the Dmax on IKZF2 [1] was 84%.

With `O=C1CCC(N2Cc3c(ccc4c3OCC43CCN(Cc4ccccc4)CC3)C2=O)C(=O)N1` (stereo not drawn) [Compound 5], the exposure (AUC) in “PK study in mice” is 1340 ng·h/mL; in the series “PK study in rats” it was 1170 ng·h/mL.

Take `O=C1CCC(N2Cc3c(ccc4c3OCCC43CCN(Cc4ccccc4)CC3)C2=O)C(=O)N1` (stereo not drawn) [Compound 10]: the Dmax at IKZF2 [1] came to 39%.
